mIAP act: mouse IAP activation. muIAP, CDP-Star luminescence, 30 min; hits give high values; 1 = vehicle-only enzyme signal, 0 = enzyme-free wells. activation factor at 10 µM. actives 0.24% (n = 330,000). AID 2805;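 active = activation factor of at least 2 at 20 µM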
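Assay system: mouse IAP enzyme / Compound: DMSO-dissolved test compounds / Timing: 30 min, room temperature / Measured by: luminescence from enzymatic CDP-Star hydrolysis / Control set: DMSO-only wells, enzyme-free buffer wells as negative control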
hIAP block: blocks human intestinal alkaline phosphatase; P09923; actives 0.12% (n = 330,000); purified IAP, CDP-Star luminescence, 30 min; inhibition, % at 10 µM; AID 2544;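 active = inhibition reaching a set limit with compound at 10 µM in the primary screen, cut at about 35% in these data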;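 note: plate controls were DMSO wells with enzyme for no effect and no-enzyme buffer wells for full effect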
Target sequence (P09923 whole entry, looked up): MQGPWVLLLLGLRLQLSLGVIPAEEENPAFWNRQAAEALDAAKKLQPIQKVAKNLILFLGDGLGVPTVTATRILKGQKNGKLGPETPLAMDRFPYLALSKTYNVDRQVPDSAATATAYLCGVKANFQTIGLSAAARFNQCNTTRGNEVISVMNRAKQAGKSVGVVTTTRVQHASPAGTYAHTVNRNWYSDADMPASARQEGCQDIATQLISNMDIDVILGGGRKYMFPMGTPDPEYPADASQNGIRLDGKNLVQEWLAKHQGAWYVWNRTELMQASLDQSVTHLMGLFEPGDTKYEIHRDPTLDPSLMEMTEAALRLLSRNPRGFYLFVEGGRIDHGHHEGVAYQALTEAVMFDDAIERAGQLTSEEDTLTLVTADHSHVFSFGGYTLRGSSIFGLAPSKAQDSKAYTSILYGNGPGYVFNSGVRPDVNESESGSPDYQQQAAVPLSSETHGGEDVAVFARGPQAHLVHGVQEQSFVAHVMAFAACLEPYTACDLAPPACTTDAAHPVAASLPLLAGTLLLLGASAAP
bIAP inhibitor: blocks bovine intestinal alkaline phosphatase activity | purified bovine IAP, CDP-star luminescence, 30 min | inhibition, % at 20 µM | 190,000 tested, under 10 active;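 active = over 50% inhibition of intestinal alkaline phosphatase at 20 µM in the single-dose screen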
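Assay system: bovine IAP enzyme; medium: DEA buffer 100 mM, pH 9.8, with MgCl2 1.0 mM, ZnCl2 0.02 mM; doses: 20 µM single dose; incubation: enzyme reaction for 30 min at room temperature; detection: CDP-star luminescence signal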
mIAP inh: blocks mouse intestinal alkaline phosphatase. purified mouse IAP, CDP-Star luminescence, 30 min. inhibition, % at 10 µM. actives 0.2% (n = 330,000). AID 2806;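 active = inhibition of at least 40% at 10 µM in the primary screen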;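 note: plate controls were DMSO with enzyme for no effect and no enzyme wells for full effect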
hIAP act: increases human intestinal alkaline phosphatase activity | purified human IAP, CDP-Star luminescence, 30 min; hits give high values; 1 = vehicle-only enzyme, 0 = enzyme-free background | activation factor at 10 µM | actives 0.16% (n = 330,000);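 active = activation factor of the enzyme at least 2-fold when tested at 20 µM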
bIAP activator: increases bovine intestinal alkaline phosphatase activity; purified bovine IAP, CDP-star luminescence, 30 min; hits give high values; fold of DMSO-control signal, blank-subtracted; actives 0.17% (n = 200,000); AID 1016; activation factor at 20 µM;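 active = activation factor of 2 or more at 20 µM, a signal rise over negative controls twice the positive control's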
* = called active by the depositor; i = inactive; . = no result shown. Shown are actives, neighbours in structure and some others; about 0.72% of the full set was active somewhere.

SMILES	mIAP act	hIAP block	bIAP inhibitor	mIAP inh	hIAP act	bIAP activator
CCc1ccccc1NC(=S)NC1CC2CCCC(C1)N2Cc1cccs1 (configuration not stated)	2.4*	7	-43	-140	0.93	1.4
CCN1C(=O)[C@H]2[C@@H](c3ccc(-c4ccc(OC)cc4)cc3)N[C@@](CC(C)C)(C(=O)OC)[C@H]2C1=O	0.99	3	.	0	0.97	.
O=C1CSC(=Nc2ccc(Cl)cc2)N1Cc1cccnc1	0.98	8	.	2	0.92	.
Cn1c(=O)[nH]c(=O)c2c1nc(N1CCCCCC1)n2CCSc1nc2ccccc2o1	1.1	0	5	-11	1	0.9
COc1cccc(NC(=O)CN2C(=O)NC(C)(CCC(C)C)C2=O)c1 (configuration not stated)	1.2	11	-19	-16	0.89	1.2
S=C(Nc1ccc(Oc2ccccc2)cc1)NC1CCCC1	2.7*	2	1	-172	0.98	1
COc1ccc(S(=O)(=O)N2CCCC(C(=O)Nc3cccc(C(C)=O)c3)C2)cc1 (configuration not stated)	0.99	-14	-148	0	1.1	2.5*
Cc1cnc(=O)[nH]c1SCc1ccc([N+](=O)[O-])cc1	1	-32	.	0	1.3	.
O=C(CNc1cccc([N+](=O)[O-])c1)NC(=O)NC1CCCCC1	1	-15	.	-4	1.2	.
CC1CC(C)CN(S(=O)(=O)c2ccc(NC(=O)[C@@H]3CCCN3C(=O)c3cccs3)cc2)C1 (some centres not stated)	0.5	11	.	50*	0.89	.
CCOC(=O)N1CCN(C(=O)CC(C)S(=O)(=O)c2cc3c(cc2C)NC(=O)CO3)CC1 (configuration not stated)	0.9	-14	.	10	1.1	.
O=C(CN1CCN(C(=O)c2ccco2)CC1)Nc1ccccc1	0.99	-4	.	1	1	.
Cc1csc(=O)n1CC(=O)OCC(=O)Nc1cc(S(=O)(=O)N2CCOCC2)ccc1Cl	0.96	-15	.	4	1.2	.
CCc1ccc(NC(=O)C(CC)Sc2nc3cc4c(cc3c(=O)n2Cc2ccco2)OCO4)cc1 (configuration not stated)	1.3	-6	-191	-27	1.1	2.9*
CC(C)C1NCCc2c1sc1ccccc21 (configuration not stated)	1	24	.	-2	0.76	.
O=C(NCCCc1ccccc1)Nc1cccc(Cl)c1	4.2*	-6	-2	-318	1.1	1
O=C(Nc1ccccc1)Nc1ccc(Br)c(Cl)c1	3.3*	-29	0	-234	1.3	1
Cc1cccc(C(C)C)c1NC(=O)COC(=O)Cc1ccsc1	0.99	12	-307	1	0.88	4.1*
CC1=C(C(=O)OCc2ccccc2)C(c2ccc(N(C)C)cc2)NC(=O)N1 (configuration not stated)	0.97	20	-184	3	0.8	2.8*
COC1=C/C(=C/c2c(N)n3c(nc2=O)sc2cc(S(C)(=O)=O)ccc23)C=CC1=O	0.74	29	.	26	0.71	.
COC(=O)c1ccc(NC(=S)NC2CCc3ccccc32)cc1 (configuration not stated)	2.9*	-4	-1	-190	1	1
Fc1ccc(CNC(=S)Nc2cccc(Cl)c2)cc1	2.4*	7	-24	-138	0.93	1.2
O=C(Nc1ccc(F)cc1)Nc1cccc(Br)c1	3*	-1	.	-199	1	.
COc1ccc(CN2CN(S(=O)(=O)c3ccccc3)c3nc4ccccc4nc32)cc1	0.94	5	.	6	0.95	.
COc1ccc(C[C@H]2CN3C(=NC[C@H]3Cc3ccccc3)N2CCNC(=O)CCC2CCCCC2)cc1	1	-1	-140	-5	1	2.4*
SMILES	mIAP act	hIAP block	bIAP inhibitor	mIAP inh	hIAP act	bIAP activator
C[C@H]1CN([C@@H](C)CO)C(=O)c2cccc(NC(=O)Nc3ccc(C(F)(F)F)cc3)c2O[C@@H]1CN(C)S(=O)(=O)c1ccc(Cl)cc1	2.1*	-2	.	-111	1	.
O=C(NCc1ccc(Cl)cc1Cl)C1CCN(S(=O)(=O)c2ccc3c(c2)OCCCO3)CC1	2.6*	-63	19	-162	1.6	0.8
COc1cc(NC(=O)CN(c2ccc(C)cc2)S(=O)(=O)c2c(C)noc2C)cc(OC)c1	1.8	-20	.	-81	1.2	.
Cc1ccc(-n2cnc3cc(NCc4cccs4)ccc32)cc1	0.98	-3	i	2	1	22*
CCOc1ccc(/C=N/NC(=O)CN2CCCCC2)cc1OCC	1.1	-6	.	-8	1.1	.
C#CCOCCOCCOCCNc1nc(N2CCN(C(=O)CCCCCCCCCCNC(=O)[C@@H](CCSC)n3cc(CCO)nn3)CC2)nc(N2CCN(C(=O)CCCCCCCCCCNC(=O)[C@@H]([C@H](C)O)n3cc(C)nn3)CC2)n1	1.6	-22	.	-55	1.2	.
COc1ccc(CCC(=O)NNC(=O)Nc2ccc(C(C)=O)cc2)cc1	0.97	-5	.	3	1.1	.
CC1CCCN(C(=O)C2(NC(=O)Nc3cccc(F)c3)CCCCC2)C1 (configuration not stated)	3.1*	-62	-61	-213	1.6	1.6
COc1ccc(NC(=O)Nc2ccc3c(c2)C(=O)N([C@H](C)CO)C[C@H](C)[C@@H](CN(C)C(=O)Nc2ccccc2)O3)cc1	2.9*	-4	.	-185	1	.
c1ccc2[nH]c(SCc3cn4ccccc4n3)nc2c1	1.1	-46	-41	-6	1.5	1.4
O=C(CCl)N(CCc1ccccc1)CCc1ccccc1	0.97	2	.	2	0.98	.
COC(=O)c1cccc(NC(=O)Nc2ccc(Cl)cc2)c1	2.2*	0	.	-123	1	.
CCO[C@@H]1OC(C(=O)N2CCN(Cc3ccc4c(c3)OCO4)CC2)=C[C@H](c2csc3ccccc23)[C@H]1CCCO	1	14	-19	-3	0.85	1.2
Cc1ccc(NC(=O)NCCCc2ccccc2)cc1	2.2*	4	27	-117	0.96	0.7
CC[C@]12c3[nH]c4ccccc4c3CCN1C(=O)C(CC(=O)NC/C=C(\C)CCC=C(C)C)C[C@@H]2C(=O)N1CCN(C(=O)c2ccco2)CC1 (some centres not stated)	1.1	-1	.	-14	1	.
Cc1ccc(NC(=S)NCc2ccc3[nH]c4c(c3c2)CCCC4)cc1	2.4*	11	6	-141	0.89	0.9
Cc1ccc(NC(=O)CNNC(=O)c2cccc([N+](=O)[O-])c2)cc1[N+](=O)[O-]	0.99	-33	.	1	1.3	.
C1CCC(c2nn3c(-c4n[nH]c5c4CCC5)nnc3s2)CC1	0.98	-1	-334	2	1	4.3*
CCC1CCCCN1CCCCOc1cccc(Cl)c1 (configuration not stated)	1	-9	.	-5	1.1	.
c1ccc(-c2nnc(-c3ccccc3)o2)cc1	1	13	2	-1	0.87	1
O=C(Nc1cccc(Cl)c1)c1cc(N=Nc2ccc([N+](=O)[O-])cc2Cl)ccc1O	0.74	38*	.	26	0.61	.
Cc1cc(N(C)C)ccc1N=Nc1ccc2ncccc2c1	0.82	40*	.	18	0.6	.
Cc1ccccc1NC(=O)NCC1CCN(c2ccc(S(=O)(=O)N3CCOCC3)cc2)CC1	1.5	-9	.	-50	1.1	.
S=C(Nc1ccc(Br)cc1)NC1CCCC1	2.1*	-18	-11	-107	1.2	1.1
Cc1nn(C2CCS(=O)(=O)C2)c(C)c1C=O (configuration not stated)	1.1	-8	-3	-11	1.1	1
